# In ChEMBL document CHEMBL4346653, “A2B Adenosine Receptor Antagonists with Picomolar Potency” (J Med Chem, 2019):
# Tests used:
# [1] = molecular target: T1, Adenosine receptor A3 (Homo sapiens) (UniProt P0DMS8); assay: Displacement of [3H]PSB-11 from recombinant human A3 adenosine receptor expressed in CHO cell membranes at 1 uM measured after 45 mins in presence of adenosine deaminase by liquid scintillation counting method relative to control
# T1 sequence (whole entry): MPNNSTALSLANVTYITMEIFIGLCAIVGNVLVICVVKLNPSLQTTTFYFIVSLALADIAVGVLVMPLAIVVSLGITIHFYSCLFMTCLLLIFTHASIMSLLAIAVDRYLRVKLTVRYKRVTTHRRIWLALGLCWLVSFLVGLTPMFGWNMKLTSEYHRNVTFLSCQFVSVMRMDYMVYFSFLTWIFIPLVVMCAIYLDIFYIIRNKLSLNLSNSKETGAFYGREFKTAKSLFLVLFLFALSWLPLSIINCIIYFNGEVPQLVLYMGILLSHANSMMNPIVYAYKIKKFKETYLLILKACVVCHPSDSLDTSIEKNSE
# Summary of the method: (§1)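 Single-point competition binding at human AR subtype membranes, each against its own tritiated radioligand. The test compound is given at 1 μM, and the result is reported as percent inhibition of radioligand binding. The radioligand-specific footnotes give n = 3.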
# Homo sapiens [2] = species: Homo sapiens; assay: Selectivity index, ratio of Ki for displacement of [3H]PSB-11 from recombinant human A3 adenosine receptor expressed in CHO cell membranes to Ki for displacement of [3H]PSB-603 from recombinant human A2B adenosine receptor expressed in CHO cell membranes
# Adenosine receptor A3 [3] = molecular target: T2, Adenosine receptor A3 (Mus musculus, UniProt Q61618); assay: Displacement of [3H]NECA from recombinant mouse A3 adenosine receptor expressed in CHO cell membranes measured after 180 mins in presence of adenosine deaminase by liquid scintillation counting method
# T2 sequence (Q61618 whole entry): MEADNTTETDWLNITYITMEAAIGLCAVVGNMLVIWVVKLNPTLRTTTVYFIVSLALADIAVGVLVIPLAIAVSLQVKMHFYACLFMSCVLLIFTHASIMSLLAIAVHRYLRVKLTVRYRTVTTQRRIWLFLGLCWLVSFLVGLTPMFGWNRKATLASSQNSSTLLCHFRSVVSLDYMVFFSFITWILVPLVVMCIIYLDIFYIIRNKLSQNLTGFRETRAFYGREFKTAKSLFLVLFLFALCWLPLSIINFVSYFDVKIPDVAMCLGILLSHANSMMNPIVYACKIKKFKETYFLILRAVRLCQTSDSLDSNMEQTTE
# [4] = molecular target: T3, Adenosine receptor A3 (Mus musculus) (UniProt Q61618); assay: Displacement of [3H]NECA from recombinant mouse A3 adenosine receptor expressed in CHO cell membranes at 1 uM measured after 180 mins in presence of adenosine deaminase by liquid scintillation counting method relative to control
# T3 sequence (whole entry): T2 sequence (Q61618 whole entry)
# Adenosine receptor A2b = molecular target: T4, Adenosine receptor A2b (Homo sapiens, UniProt P29275); assay: Displacement of [3H]PSB-603 from recombinant human A2B adenosine receptor expressed in CHO cell membranes measured after 75 mins in presence of adenosine deaminase by liquid scintillation counting method
# T4 sequence (P29275 whole entry): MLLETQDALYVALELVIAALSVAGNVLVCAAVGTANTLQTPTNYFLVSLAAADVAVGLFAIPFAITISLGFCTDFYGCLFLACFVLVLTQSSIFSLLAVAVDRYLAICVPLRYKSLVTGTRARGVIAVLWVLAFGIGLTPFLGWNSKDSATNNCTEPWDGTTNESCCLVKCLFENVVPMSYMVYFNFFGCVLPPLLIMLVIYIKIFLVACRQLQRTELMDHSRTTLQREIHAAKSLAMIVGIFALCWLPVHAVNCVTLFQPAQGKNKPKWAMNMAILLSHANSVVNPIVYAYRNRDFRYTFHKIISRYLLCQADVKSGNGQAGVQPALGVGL
# Summary of the method: (§2)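 Competition binding on membranes of cells recombinantly expressing the human receptor (CHO or HEK cells), with tritiated radioligand per subtype: [3H]PSB-603 for A2B, [3H]MSX-2 for A2A, [3H]CCPA for A1, [3H]PSB-11 for A3. Ki ± SEM from n = 3, some from extrapolated curves. Weak binders are reported as % inhibition of radioligand binding at 1 μM.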
# Adenosine receptor A1 = molecular target: T5, Adenosine receptor A1 (Homo sapiens, UniProt P30542); assay: Displacement of [3H]CCPA from recombinant human A1 adenosine receptor expressed in CHO cell membranes measured after 90 mins in presence of adenosine deaminase by liquid scintillation counting method; summary of the method: as §2
# T5 sequence (P30542 whole entry): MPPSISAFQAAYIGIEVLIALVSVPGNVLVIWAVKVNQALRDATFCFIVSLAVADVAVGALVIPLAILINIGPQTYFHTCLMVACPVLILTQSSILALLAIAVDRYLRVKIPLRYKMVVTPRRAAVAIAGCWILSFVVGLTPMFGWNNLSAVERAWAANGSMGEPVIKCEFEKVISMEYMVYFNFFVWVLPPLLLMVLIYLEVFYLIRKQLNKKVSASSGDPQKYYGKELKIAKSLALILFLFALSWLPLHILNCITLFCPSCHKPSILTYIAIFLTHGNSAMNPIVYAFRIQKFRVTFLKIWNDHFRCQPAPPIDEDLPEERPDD
# Adenosine receptor A3 [5] = molecular target: T6, Adenosine receptor A3 (Homo sapiens, UniProt P0DMS8); assay: Displacement of [3H]PSB-11 from recombinant human A3 adenosine receptor expressed in CHO cell membranes measured after 45 mins in presence of adenosine deaminase by liquid scintillation counting method; summary of the method: as §2
# T6 sequence (P0DMS8 whole entry): T1 sequence (whole entry)
# Adenosine receptor A2a [6] = molecular target: T7, Adenosine receptor A2a (Homo sapiens, UniProt P29274); assay: Displacement of [3H]MSX-2 from recombinant human A2A adenosine receptor expressed in CHO cell membranes at 1 uM measured after 30 mins in presence of adenosine deaminase by liquid scintillation counting method relative to control; summary of the method: as §1
# [7] = molecular target: T8, Adenosine receptor A1 (Homo sapiens) (UniProt P30542); assay: Displacement of [3H]CCPA from recombinant human A1 adenosine receptor expressed in CHO cell membranes at 1 uM measured after 90 mins in presence of adenosine deaminase by liquid scintillation counting method relative to control; summary of the method: as §1
# T8 sequence (whole entry): T5 sequence (P30542 whole entry)
# Homo sapiens [8] = species: Homo sapiens; assay: Selectivity index, ratio of Ki for displacement of [3H]CCPA from recombinant human A1 adenosine receptor expressed in CHO cell membranes to Ki for displacement of [3H]PSB-603 from recombinant human A2B adenosine receptor expressed in CHO cell membranes
# Adenosine receptor A2a [9] = molecular target: T7, Adenosine receptor A2a; assay: Displacement of [3H]MSX-2 from recombinant human A2A adenosine receptor expressed in CHO cell membranes measured after 30 mins in presence of adenosine deaminase by liquid scintillation counting method; summary of the method: as §2
# T7 sequence (P29274 whole entry): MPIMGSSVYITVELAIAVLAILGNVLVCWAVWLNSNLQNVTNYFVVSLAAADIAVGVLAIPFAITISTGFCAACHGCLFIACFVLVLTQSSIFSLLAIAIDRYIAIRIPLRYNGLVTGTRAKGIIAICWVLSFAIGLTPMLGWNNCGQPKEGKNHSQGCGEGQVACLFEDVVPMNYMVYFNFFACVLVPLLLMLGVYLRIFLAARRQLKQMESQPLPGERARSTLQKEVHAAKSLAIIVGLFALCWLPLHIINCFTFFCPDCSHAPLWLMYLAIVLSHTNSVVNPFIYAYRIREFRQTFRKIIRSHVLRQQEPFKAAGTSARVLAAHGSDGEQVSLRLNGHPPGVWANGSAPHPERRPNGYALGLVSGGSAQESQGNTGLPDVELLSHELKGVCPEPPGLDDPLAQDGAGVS
SMILES,inhibition [1],Ratio Ki (Homo sapiens [2]),Ki (Adenosine receptor A3 [3]),inhibition [4],Ki (Adenosine receptor A2b),Ki (Adenosine receptor A1),Ki (Adenosine receptor A3 [5]),inhibition (Adenosine receptor A2a [6]),inhibition [7],Ratio Ki (Homo sapiens [8]),Ki (Adenosine receptor A2a [9])
CCCn1c(=O)[nH]c2nc(-c3ccc(S(=O)(=O)N4CCN(c5ccc(Br)cc5)CC4)cc3)[nH]c2c1=O,29%,> 12000,> 1000 nM,8%,0.0835 nM,> 1000 nM,> 1000 nM,33%,13%,> 12000,> 1000 nM
CCCn1c(=O)[nH]c2nc(-c3ccc(S(=O)(=O)N4CCN(c5cccc(F)c5)CC4)cc3)[nH]c2c1=O,44%,> 1580,> 1000 nM,-2%,0.632 nM,> 1000 nM,> 1000 nM,38%,34%,> 1580,> 1000 nM
CCCn1c(=O)c2[nH]c(-c3ccc(S(=O)(=O)N4CCN(c5ccc(Cl)cc5)CC4)cc3)nc2n(C)c1=O,39%,> 520,> 1000 nM,-0.833%,1.91 nM,> 1000 nM,> 1000 nM,33%,22%,> 520,> 1000 nM
